Source: ChEMBL document CHEMBL3400020, “2'-Hydroxy flavanone derivatives as an inhibitors of pro-inflammatory mediators: Experimental and molecular docking studies” (Bioorg Med Chem Lett, 2015)

Experiments:
RAW264.7 [1] = assay: Inhibition of TNFalpha production in mouse RAW264.7 cells incubated for 6 hrs by sandwich immunoassay; format: functional, cell-based; conditions: RAW264.7, 6 h
How it was run: (§1)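 In RAW 264.7 and J774A.1 macrophages, TNF-α and IL-1β were quantified. Single-point data are % inhibition at 30 µM; otherwise IC50 in µM. Values are from three separate experiments, each in triplicate.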

J774.A1 [2] = assay: Inhibition of TNFalpha production in mouse J774A.1 cells incubated for 6 hrs by sandwich immunoassay; format: functional, cell-based; conditions: J774.A1, 6 h; how it was run: as §1
Rattus norvegicus [3] = assay: Antiinflammatory activity in Sprague-Dawley rat assessed as inhibition of LPS-induced TNFalpha production at 150 umol/kg, po pre-administered at interval of 12 hrs followed by LPS-stimulation 2 hrs after final dose and measured 2 hrs post LPS challenge by ELISA method; format: functional
Rattus norvegicus [4] = assay: Antiinflammatory activity in Sprague-Dawley rat assessed as inhibition of LPS-induced IL-1beta production at 150 umol/kg, po pre-administered at interval of 12 hrs followed by LPS-stimulation 6 hrs after final dose and measured 2 hrs post LPS challenge by ELISA method; format: functional
J774.A1 [5] = assay: Inhibition of IL-1beta production in mouse J774A.1 cells incubated for 12 hrs by sandwich immunoassay; format: functional, cell-based; conditions: J774.A1, 12 h; how it was run: as §1
Rattus norvegicus [6] = assay: Antiinflammatory activity in Sprague-Dawley rat assessed as inhibition of carrageenan-induced paw edema at 150 umol/kg, po administered 1 hr before carrageenan injection and measured 5 hrs post carrageenan challenge
Rattus norvegicus [7] = assay: Antiinflammatory activity in Sprague-Dawley rat assessed as inhibition of carrageenan-induced paw edema at 150 umol/kg, po administered 1 hr before carrageenan injection and measured 3 hrs post carrageenan challenge
RAW264.7 [8] = assay: Inhibition of TNFalpha production in mouse RAW264.7 cells at 30 uM incubated for 6 hrs by sandwich immunoassay; format: functional; conditions: RAW264.7, 6 h; how it was run: as §1
[9] = Cytotoxicity against mouse RAW264.7 cells assessed as cell viability at 50 uM after 24 hrs by MTT assay; format: cell-based; conditions: read-out: Activity
How it was run: (§2)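 RAW 264.7 and J774A.1 cells handled in parallel. Viability was read at 50 µM alongside the LPS-stimulated NO (Griess) assay. Values are from three independent experiments, each run in triplicate.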

J774.A1 [10] = assay: Inhibition of TNFalpha production in mouse J774A.1 cells at 30 uM incubated for 6 hrs by sandwich immunoassay; format: functional; conditions: J774.A1, 6 h; how it was run: as §1
J774.A1 [11] = assay: Inhibition of IL-1beta production in mouse J774A.1 cells at 30 uM incubated for 12 hrs by sandwich immunoassay; format: functional; conditions: J774.A1, 12 h; how it was run: as §1
[12] = Cytotoxicity against mouse J774A.1 cells assessed as cell viability at 50 uM after 24 hrs by MTT assay; format: cell-based, J774.A1; conditions: read-out: Activity; how it was run: as §2
RAW264.7 [13] = assay: Inhibition of LPS-induced nitric oxide production in mouse RAW264.7 cells pre-incubated for 1 hr followed by LPS stimulation for 24 hrs by Griess reagent based assay; format: functional, cell-based; how it was run: as §2
J774.A1 [14] = assay: Inhibition of LPS-induced nitric oxide production in mouse J774A.1 cells pre-incubated for 1 hr followed by LPS stimulation for 24 hrs by Griess reagent based assay; format: functional, cell-based; how it was run: as §2
RAW264.7 [15] = assay: Inhibition of IL-1beta production in mouse RAW264.7 cells at 30 uM incubated for 12 hrs by sandwich immunoassay; format: functional; conditions: RAW264.7, 12 h; how it was run: as §1
RAW264.7 [16] = assay: Inhibition of IL-1beta production in mouse RAW264.7 cells incubated for 12 hrs by sandwich immunoassay; format: functional, cell-based; conditions: RAW264.7, 12 h; how it was run: as §1

Row | SMILES | IC50 (RAW264.7 [1]) | IC50 (J774.A1 [2]) | inhibition in vivo at 150 µmol/kg (Rattus norvegicus [3]) | inhibition in vivo at 150 µmol/kg (Rattus norvegicus [4]) | IC50 (J774.A1 [5]) | inhibition in vivo at 150 µmol/kg (Rattus norvegicus [6]) | inhibition in vivo at 150 µmol/kg (Rattus norvegicus [7]) | inhibition at 30 µM (RAW264.7 [8]) | viability at 24 h, 50 µM [9] | inhibition at 30 µM (J774.A1 [10]) | inhibition at 30 µM (J774.A1 [11]) | viability at 24 h, 50 µM [12] | IC50 (RAW264.7 [13]) | IC50 (J774.A1 [14]) | inhibition at 30 µM (RAW264.7 [15]) | IC50 (RAW264.7 [16])
1 | C[C@@H]1C[C@H]2[C@@H]3CCC4=CC(=O)C=C[C@]4(C)[C@@]3(F)[C@@H](O)C[C@]2(C)[C@@]1(O)C(=O)CO [DEXAMETHASONE] | 0.04 µM | 0.4 µM | 73.4% | 62.5% | 22 µM |  |  |  |  |  |  |  |  |  |  | 
2 | CC(C)Cc1ccc(C(C)C(=O)O)cc1 (centres undefined) [IBUPROFEN] |  |  |  |  |  | 41.4% | 30.5% |  |  |  |  |  |  |  |  | 
3 | CCOc1ccccc1C1CC(=O)c2ccccc2O1 (centres undefined) |  |  |  |  |  |  |  | 38.5% | 82.6% | 38.8% | 27.7% | 92.7% | 38.5 µM | 38.8 µM | 29.6% | 
4 | CC(C)CCOc1ccccc1C1CC(=O)c2ccccc2O1 (centres undefined) |  |  |  |  |  |  |  | 39.2% | 81.6% | 42.6% | 43.6% | 88.6% | 39.2 µM | 42.6 µM | 47.6% | 
5 | COCOc1ccccc1C1CC(=O)c2ccccc2O1 (centres undefined) |  |  |  |  |  |  |  | 48.6% | 92.2% | 45.2% | 33.3% | 99.4% | 32.6 µM | 35.2 µM | 35.2% | 
6 | COc1ccccc1C1CC(=O)c2ccccc2O1 (centres undefined) |  |  |  |  |  |  |  | 37.3% | 84.3% | 34.5% | 38.3% | 89.3% | 47.3 µM | 44.5 µM | 37.3% | 
7 | CC(C)c1ccc(COc2ccccc2C2CC(=O)c3ccccc3O2)cc1 (centres undefined) | 23.7 µM | 23.2 µM | 30.3% | 24.6% | 23.1 µM | 32.3% | 18% | 80.6% | 92.5% | 78.6% | 91.7% | 99.7% | 27.1 µM | 28.6 µM | 91.5% | 25.1 µM
8 | CCCCOc1ccccc1C1CC(=O)c2ccccc2O1 (centres undefined) |  |  |  |  |  |  |  | 48.7% | 78.3% | 47.7% | 42.5% | 95.5% | 48.7 µM | 47.7 µM | 19.3% | 
9 | O=C1CC(c2ccccc2OCc2ccccc2)Oc2ccccc21 (centres undefined) | 20.1 µM | 22.4 µM | 32.1% | 28.4% | 24.5 µM | 35.7% | 9.8% | 86.1% | 91.2% | 83.1% | 91.5% | 96.5% | 18.9 µM | 23.2 µM | 93.2% | 25.2 µM
10 | CCCOc1ccccc1C1CC(=O)c2ccccc2O1 (centres undefined) |  |  |  |  |  |  |  | 46% | 91.7% | 44.6% | 43.6% | 93.6% | 46 µM | 44.6 µM | 45.7% | 
11 | CC(C)=CCOc1ccccc1C1CC(=O)c2ccccc2O1 (centres undefined) |  |  |  |  |  |  |  | 41.7% | 94.8% | 31.7% | 40.3% | 92.3% | 32.7 µM | 34.3 µM | 41.8% | 
12 | O=C1CC(c2ccccc2OCc2ccc(F)cc2)Oc2ccccc21 (centres undefined) | 17.7 µM | 18.2 µM | 55.4% | 43.6% |  | 50.5% | 18.2% | 92.7% | 95.2% | 94.1% | 42.1% | 91.1% | 28.2 µM | 25.5 µM | 45.2% | 
13 | CC(C)COc1ccccc1C1CC(=O)c2ccccc2O1 (centres undefined) |  |  |  |  |  |  |  | 36.7% | 83.3% | 33.2% | 33.5% | 84.5% | 36.7 µM | 33.2 µM | 30.4% | 
14 | CCCCCOc1ccccc1C1CC(=O)c2ccccc2O1 (centres undefined) |  |  |  |  |  |  |  | 39.2% | 90.3% | 39.3% | 40.1% | 92.1% | 39.2 µM | 39.3 µM | 41.3% | 
15 | O=C1CC(c2ccccc2OCc2cccc(F)c2)Oc2ccccc21 (centres undefined) | 19.8 µM | 20.1 µM | 49.6% | 39.2% | 30.2 µM | 39.5% | 5.2% | 91.6% | 90.3% | 96.2% | 92.7% | 92.7% | 15.6 µM | 13.2 µM | 93.3% | 27.4 µM
16 | C=CCOc1ccccc1C1CC(=O)c2ccccc2O1 (centres undefined) |  |  |  |  |  |  |  | 47.8% | 89.3% | 38.6% | 47% | 84% | 37.8 µM | 38.6 µM | 49.3% | 
